# Reference: ChEMBL document CHEMBL4680335, “Synthesis, anticancer and antimicrobial evaluation of new benzofuran based derivatives: PI3K inhibition, quorum sensing and molecular modeling study” (Bioorg Med Chem, 2021)
# pIC50: −log10 of the molar value.
# Experiments:
# [1] = test system: MCF7; experiment: Antiproliferative activity against human MCF7 cells assessed as reduction in cell growth; format: functional, cell-based
# [2] = test system: HeLa; experiment: Antiproliferative activity against human HeLa cells assessed as reduction in cell growth; format: functional, cell-based
# [3] = test system: PC-3; experiment: Antiproliferative activity against human PC3 cells assessed as reduction in cell growth; format: functional, cell-based
# [4] = test system: WI-38; experiment: Cytotoxicity against human WI38 cells by MTT assay; format: cell-based
# [5] = molecular target: Phosphatidylinositol 4,5-bisphosphate 3-kinase catalytic subunit alpha isoform (Homo sapiens, UniProt P42336); experiment: Inhibition of human PI3Kalpha by ELISA
# Sequence of Phosphatidylinositol 4,5-bisphosphate 3-kinase catalytic subunit alpha isoform (P42336 whole entry, canonical isoform): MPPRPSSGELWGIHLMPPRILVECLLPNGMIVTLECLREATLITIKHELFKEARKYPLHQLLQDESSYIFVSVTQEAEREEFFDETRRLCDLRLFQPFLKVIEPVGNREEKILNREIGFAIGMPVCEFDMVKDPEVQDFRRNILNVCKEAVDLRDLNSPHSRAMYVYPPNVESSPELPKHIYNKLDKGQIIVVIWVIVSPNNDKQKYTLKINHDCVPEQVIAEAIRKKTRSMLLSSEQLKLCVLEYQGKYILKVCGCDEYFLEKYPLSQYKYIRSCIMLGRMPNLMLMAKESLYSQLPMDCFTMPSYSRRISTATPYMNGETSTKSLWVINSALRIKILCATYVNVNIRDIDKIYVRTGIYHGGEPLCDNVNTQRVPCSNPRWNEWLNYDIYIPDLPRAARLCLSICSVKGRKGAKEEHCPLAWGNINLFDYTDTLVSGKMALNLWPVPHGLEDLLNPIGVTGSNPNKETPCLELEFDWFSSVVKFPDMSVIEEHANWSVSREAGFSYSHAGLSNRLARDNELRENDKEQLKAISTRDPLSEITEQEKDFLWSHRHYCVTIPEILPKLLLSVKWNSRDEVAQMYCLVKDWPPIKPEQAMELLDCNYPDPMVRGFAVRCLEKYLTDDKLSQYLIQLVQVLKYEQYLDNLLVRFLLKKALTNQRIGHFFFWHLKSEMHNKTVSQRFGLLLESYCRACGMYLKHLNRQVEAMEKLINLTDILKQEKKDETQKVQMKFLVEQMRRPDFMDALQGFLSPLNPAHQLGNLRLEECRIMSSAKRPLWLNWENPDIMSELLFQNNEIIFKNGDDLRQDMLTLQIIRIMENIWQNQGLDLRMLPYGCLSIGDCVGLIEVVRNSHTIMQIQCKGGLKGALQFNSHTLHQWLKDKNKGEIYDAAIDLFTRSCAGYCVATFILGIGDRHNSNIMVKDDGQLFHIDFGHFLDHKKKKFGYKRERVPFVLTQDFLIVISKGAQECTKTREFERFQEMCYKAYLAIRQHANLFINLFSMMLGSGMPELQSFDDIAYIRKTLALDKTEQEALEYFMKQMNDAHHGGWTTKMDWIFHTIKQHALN
# How it was run: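 Human PI3Kα activity measured by ELISA in wells coated with a PI3K-specific antibody. Standard or test compound was added at room temperature and absorbance read. A log–log standard curve related absorbance to standard concentration. Percent inhibition was calculated against control, and IC50 was obtained from concentration/inhibition curves.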
# [6] = test system: MCF7; experiment: Induction of cell cycle arrest in human MCF7 cells assessed as accumulation at G0-G1 phase at […] incubated for 24 hrs by propidium iodide staining based flow cytometry analysis (reference value: 53.89 %); format: functional; set-up: dose or concentration left out as unconfirmed
# [7] = test system: MCF7; experiment: Induction of cell cycle arrest in human MCF7 cells assessed as accumulation at S phase at […] incubated for 24 hrs by propidium iodide staining based flow cytometry analysis (reference value: 36.26 %); format: functional; set-up: dose or concentration left out as unconfirmed
# [8] = test system: MCF7; experiment: Induction of cell cycle arrest in human MCF7 cells assessed as accumulation at G2/M phase at […] incubated for 24 hrs by propidium iodide staining based flow cytometry analysis (reference value: 9.85 %); format: functional; set-up: dose or concentration left out as unconfirmed
# [9] = test system: MCF7; experiment: Induction of apoptosis in human MCF7 cells assessed as accumulation at preG1 phase at […] incubated for 24 hrs by propidium iodide staining based flow cytometry analysis (reference value: 1.78 %); format: functional; set-up: dose or concentration left out as unconfirmed
# [10] = test system: MCF7; experiment: Induction of apoptosis in human MCF7 cells assessed as early apoptotic cells at […] incubated for 24 hrs by Annexin V-FITC and propidium iodide staining based flow cytometry analysis (reference value: 0.42 %); format: functional; set-up: dose or concentration left out as unconfirmed
# [11] = test system: MCF7; experiment: Induction of apoptosis in human MCF7 cells assessed as late apoptotic cells at […] incubated for 24 hrs by Annexin V-FITC and propidium iodide staining based flow cytometry analysis (reference value: 0.15 %); format: functional; set-up: dose or concentration left out as unconfirmed
# [12] = test system: MCF7; experiment: Induction of apoptosis in human MCF7 cells assessed as necrotic cells at […] incubated for 24 hrs by Annexin V-FITC and propidium iodide staining based flow cytometry analysis (reference value: 1.21 %); format: functional; set-up: dose or concentration left out as unconfirmed
# [13] = Inhibition of quorum sensing in Chromobacterium violaceum ATCC 12472 assessed as inhibition zone at 5 mg/ml incubated for 48 hrs by well diffusion method; format: functional; settings: read-out: IZ
# How it was run: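 Chromobacterium violaceum ATCC 12472 grown in LB broth at 28 °C, 48 h. 50 μL inoculated into 5 ml soft LB agar and overlaid on LB agar plates. Wells received 100 μL compound in DMSO (5 mg/ml); DMSO as negative control. 28 °C, 48 h. Growth-inhibition radius r1 and pigment-plus-growth radius r2 measured; QS inhibition = r2 − r1 (mm).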
# [14] = Safety index, ratio of IC50 for cytotoxicity against human WI-38 cells to IC50 for antiproliferative activity against human HepG2 cells; format: toxicity, cell-based; settings: WI-38 cells versus HepG2 cells
# [15] = Safety index, ratio of IC50 for cytotoxicity against human WI-38 cells to IC50 for antiproliferative activity against human MCF7 cells; format: toxicity, cell-based; settings: WI-38 cells versus MCF7 cells
# [16] = Safety index, ratio of IC50 for cytotoxicity against human WI-38 cells to IC50 for antiproliferative activity against human HeLa cells; format: toxicity, cell-based; settings: WI-38 cells versus HeLa cells
# [17] = Safety index, ratio of IC50 for cytotoxicity against human WI-38 cells to IC50 for antiproliferative activity against human PC-3 cells; format: toxicity, cell-based; settings: WI-38 cells versus PC-3 cells
# [18] = test system: HepG2; experiment: Antiproliferative activity against human HepG2 cells assessed as reduction in cell growth; format: functional, cell-based
# [19] = test system: Pseudomonas aeruginosa; experiment: Antibacterial activity against Pseudomonas aeruginosa PAO1 assessed as diameter of zone inhibition at 5 mg/ml incubated for 24 hrs by agar plate diffusion method; format: functional; settings: read-out: DIZ
# How it was run: (§1)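 Cup (well) agar diffusion in Mueller Hinton agar. Overnight MH broth culture diluted to 0.5 McFarland; 20 μL mixed into MH agar at 50 °C, poured into 9-cm plates. Wells cut with a cork borer and filled with 100 μL compound in DMSO (final 5 mg/mL). DMSO as negative control, ampicillin/clavulanic acid as reference. 37 °C, 24 h; inhibition zone diameter in mm.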
# [20] = test system: Candida albicans; experiment: Antifungal activity against Candida albicans CS35 assessed as diameter of zone inhibition at 5 mg/ml incubated for 24 hrs by agar plate diffusion method; format: functional; settings: read-out: DIZ
# How it was run: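 Cup diffusion using Sabouraud's medium for C. albicans. 100 μL compound in DMSO (5 mg/mL) per well, DMSO as negative control, fluconazole as reference. 37 °C, 24 h; inhibition zone diameter in mm.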
# [21] = test system: Pseudomonas aeruginosa; experiment: Antibacterial activity against Pseudomonas aeruginosa PAO1 assessed as reduction in bacterial growth incubated for 18 hrs by two-fold serial dilution method; format: functional
# How it was run: (§2)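 Broth microdilution per CLSI 2015. Selection: compounds active in agar diffusion. Twofold (1:1) dilutions in 0.1 ml MH broth; inoculum 5 × 10^6 CFU/ml diluted suspension. Ampicillin/clavulanic acid as positive control.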
# [22] = test system: Candida albicans; experiment: Antifungal activity against Candida albicans CS35 assessed as reduction in fungal growth incubated for 18 hrs by two-fold serial dilution method; format: functional
# How it was run: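 Broth microdilution per CLSI M27-A3/M38-A2. Selection: compounds active in agar diffusion. Twofold (1:1) dilutions in 0.1 ml yeast peptone dextrose medium; fluconazole as positive control.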
# [23] = test system: Staphylococcus aureus; experiment: Antibacterial activity against Staphylococcus aureus ATCC 29213 assessed as diameter of zone inhibition at 5 mg/ml incubated for 24 hrs by agar plate diffusion method; format: functional; settings: read-out: DIZ; how it was run: as §1
# [24] = test system: Bacillus cereus; experiment: Antibacterial activity against Bacillus cereus UW85 assessed as diameter of zone inhibition at 5 mg/ml incubated for 24 hrs by agar plate diffusion method; format: functional; settings: read-out: DIZ; how it was run: as §1
# [25] = test system: Staphylococcus aureus; experiment: Antibacterial activity against Staphylococcus aureus ATCC 29213 assessed as reduction in bacterial growth incubated for 18 hrs by two-fold serial dilution method; format: functional; how it was run: as §2
# [26] = test system: Bacillus cereus; experiment: Antibacterial activity against Bacillus cereus UW85 assessed as reduction in bacterial growth incubated for 18 hrs by two-fold serial dilution method; format: functional; how it was run: as §2
# [27] = test system: Escherichia coli; experiment: Antibacterial activity against Escherichia coli ATCC 12435 assessed as diameter of zone inhibition at 5 mg/ml incubated for 24 hrs by agar plate diffusion method; format: functional; settings: read-out: DIZ; how it was run: as §1
smiles,measurement,setting,value
CCOC(=O)Cc1csc(N/N=C(\C)c2cc3ccccc3o2)n1,pIC50,[1],5.18
same,pIC50,[2],5.03
same,pIC50,[3],4.88
same,pIC50,[4],4.43
same,pIC50,[5],5.11
same,Activity,[6],43.95%
same,Activity,[7],33.71%
same,Activity,[8],22.34%
same,Activity,[9],17.66%
same,Activity,[10],3.27%
same,Activity,[11],8.1%
same,Activity,[12],6.29%
same,zone of inhibition at 5000 µg/mL,[13],3 mm
same,selectivity ratio,[14],4.75
same,selectivity ratio,[15],5.61
same,selectivity ratio,[16],3.97
same,selectivity ratio,[17],2.8
C/C(=N\Nc1nc(-c2ccc(C)cc2)cs1)c1cc2ccccc2o1,pIC50,[18],4.85
same,pIC50,[1],4.96
same,pIC50,[2],4.84
same,pIC50,[3],4.67
C/C(=N\Nc1nc(-c2ccc(Br)cc2)cs1)c1cc2ccccc2o1,pIC50,[18],4.56
same,pIC50,[1],4.48
same,pIC50,[2],4.49
same,pIC50,[3],4.34
COc1ccc(C(=O)CSC(=S)N/N=C(\C)c2cc3ccccc3o2)cc1,pIC50,[18],4.50
same,pIC50,[1],4.42
same,pIC50,[2],4.33
same,pIC50,[3],4.13
same,zone of inhibition at 5000 µg/mL,[19],8 mm
same,zone of inhibition at 5000 µg/mL,[20],5 mm
same,MIC,[21],512 µg/mL
same,MIC,[22],256 µg/mL
CN1CCN(C(=S)Cc2cc3ccccc3o2)CC1,pIC50,[18],4.19
same,pIC50,[1],4.13
same,pIC50,[3],4.08
COc1ccc(-c2csc(N/N=C(\C)c3cc4ccccc4o3)n2)cc1,pIC50,[18],4.80
same,pIC50,[1],4.72
same,pIC50,[2],4.73
same,pIC50,[3],4.54
same,zone of inhibition at 5000 µg/mL,[13],3 mm
O=CC(/N=N/c1ccc(Cl)cc1)=C(\O)c1cc2ccccc2o1,pIC50,[18],4.43
same,pIC50,[2],4.42
same,pIC50,[3],4.29
same,zone of inhibition at 5000 µg/mL,[23],9 mm
same,zone of inhibition at 5000 µg/mL,[24],6 mm
same,MIC,[25],128 µg/mL
same,MIC,[26],256 µg/mL
COc1ccc(/N=N/C(C=O)=C(/O)c2cc3ccccc3o2)cc1,pIC50,[18],4.38
same,pIC50,[3],4.25
same,zone of inhibition at 5000 µg/mL,[23],7 mm
same,zone of inhibition at 5000 µg/mL,[24],5 mm
same,MIC,[25],128 µg/mL
same,MIC,[26],265 µg/mL
O=CC(/N=N/c1ccc([N+](=O)[O-])cc1)=C(\O)c1cc2ccccc2o1,pIC50,[18],4.45
same,pIC50,[1],4.36
same,pIC50,[2],4.42
same,pIC50,[3],4.30
same,zone of inhibition at 5000 µg/mL,[23],6 mm
same,zone of inhibition at 5000 µg/mL,[19],10 mm
same,zone of inhibition at 5000 µg/mL,[20],9 mm
same,MIC,[25],8 µg/mL
same,MIC,[21],512 µg/mL
same,MIC,[22],256 µg/mL
Cc1ccc(/N=N/C(C=O)=C(/O)c2cc3ccccc3o2)cc1,pIC50,[18],4.33
same,pIC50,[1],4.23
same,pIC50,[3],4.21
same,zone of inhibition at 5000 µg/mL,[23],6 mm
same,zone of inhibition at 5000 µg/mL,[19],10 mm
same,MIC,[25],128 µg/mL
same,MIC,[26],256 µg/mL
same,MIC,[21],512 µg/mL
C/C(=N\Nc1nc(-c2ccc(Cl)cc2)cs1)c1cc2ccccc2o1,pIC50,[18],4.63
same,pIC50,[1],4.52
same,pIC50,[2],4.57
same,pIC50,[3],4.42
C/C(=N\Nc1nc(-c2cc3ccccc3o2)cs1)c1cc2ccccc2o1,pIC50,[18],4.67
same,pIC50,[1],4.59
same,pIC50,[2],4.62
same,pIC50,[3],4.47
same,zone of inhibition at 5000 µg/mL,[13],2 mm
C/C(=N\Nc1nc(-c2ccccc2)cs1)c1cc2ccccc2o1,pIC50,[18],4.99
same,pIC50,[1],5.07
same,pIC50,[2],4.93
same,pIC50,[3],4.78
same,pIC50,[4],4.38
same,pIC50,[5],5.39
same,Activity,[6],39.61%
same,Activity,[7],29.57%
same,Activity,[8],30.82%
same,Activity,[9],29.93%
same,Activity,[10],5.92%
same,Activity,[11],14.65%
same,Activity,[12],9.36%
same,selectivity ratio,[14],4.04
same,selectivity ratio,[15],4.91
same,selectivity ratio,[16],3.56
same,selectivity ratio,[17],2.49
OC(Cn1cncn1)(Cn1cncn1)c1ccc(F)cc1F [FLUCONAZOLE],zone of inhibition at 5000 µg/mL,[20],8 mm
same,MIC,[22],256 µg/mL
CN(C)/C=C/C(=O)c1cc2ccccc2o1,zone of inhibition at 5000 µg/mL,[13],5 mm
same,MIC,[22],256 µg/mL
CC1(C)S[C@@H]2[C@H](NC(=O)[C@H](N)c3ccccc3)C(=O)N2[C@H]1C(=O)O [AMPICILLIN],zone of inhibition at 5000 µg/mL,[23],6 mm
same,zone of inhibition at 5000 µg/mL,[24],10 mm
same,zone of inhibition at 5000 µg/mL,[27],10 mm
same,MIC,[25],128 µg/mL
same,MIC,[26],128 µg/mL
same,MIC,[21],> 5000 µg/mL
C/C(=N\Nc1nc(C)cs1)c1cc2ccccc2o1,pIC50,[18],5.40
same,pIC50,[1],5.31
same,pIC50,[3],5.05
same,pIC50,[4],4.35
same,pIC50,[5],4.69
same,zone of inhibition at 5000 µg/mL,[24],11 mm
same,zone of inhibition at 5000 µg/mL,[20],10 mm
same,zone of inhibition at 5000 µg/mL,[13],7 mm
same,MIC,[25],64 µg/mL
same,MIC,[26],128 µg/mL
same,MIC,[22],128 µg/mL
same,selectivity ratio,[14],11.1
same,selectivity ratio,[15],9.06
same,selectivity ratio,[16],4.94
same,selectivity ratio,[17],4.93
